Values after ≈ are worked out from the molar mass of the structure shown. Active and inactive are the calls of the source. No cut-off for these calls is given here.

The text below walks through data of ChEMBL document CHEMBL2434951, “Synthesis and antimicrobial activity of polyhalobenzonitrile quinazolin-4(3H)-one derivatives” (2013).

Format in all cases: functional
For assay [1], the system named is Candida albicans. As to the kind of experiment: Antifungal activity against Candida albicans ATCC 10231 assessed as growth inhibition at 1000 ug/mL after 24 hrs by disk diffusion assay. Particulars: for zone of inhibition at 1000 µg/mL: ATCC 10231, 24 h, read-out: DIZ. The procedure, abridged:
(§1)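 Disk diffusion on nutrient agar, inoculum spread evenly. Disks of 6 mm Whatman No. 1 paper, dry-heat sterilized at 121 °C for 1 h, soaked in test compound at 1000 (micro)g/mL. Norfloxacin and chlorothalonil disks as positive controls, DMSO disks as negative control. Plates incubated 24 h at 37 °C. Inhibition zone diameter measured in mm.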
(In agar diffusion tests the substance spreads into inoculated agar from a disc or well.)

The test system of assay [2] is Escherichia coli. As to the kind of experiment: Antibacterial activity against Escherichia coli ATCC 8099 assessed as growth inhibition at 1000 ug/mL after 24 hrs by disk diffusion assay. To be noted: ATCC 8099, 24 h, read-out: DIZ. Summed up:
as §1

Assay [3] deals with Bacillus cereus. As to the kind of experiment: Antibacterial activity against Bacillus cereus ATCC 14579 assessed as growth inhibition at 1000 ug/mL after 24 hrs by disk diffusion assay. To be noted: ATCC 14579, 24 h, read-out: DIZ. The procedure, abridged:
as §1

Assay [4] concerns Bacillus cereus. The assay can be described thus: Bactericidal activity against Bacillus cereus ATCC 14579 after 18 to 24 hrs. Particulars: read-out: MBC99.9. The procedure, abridged:
(§2)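 After the liquid dilution MIC tubes, 0.1 mL from each tube spread on agar plates. Colonies counted after 18–24 h incubation at 35 °C. MBC taken as the lowest drug concentration killing 99.9% of the inoculum.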

The test system of assay [5] is Candida albicans. The assay can be described thus: Fungicidal activity against Candida albicans ATCC 10231 after 18 to 24 hrs. To be noted: read-out: MFC99.9. Summed up: as §2
Assay [6] concerns Candida albicans. As to the kind of experiment: Antifungal activity against Candida albicans ATCC 10231 assessed as growth inhibition after 24 hrs by liquid dilution method. Particulars: ATCC 10231, 24 h. The procedure, abridged: (§3)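 Liquid (tube) dilution. Compounds and positive controls in DMSO at 11 concentrations from 0.98 upward. Each tube held 1 mL compound solution plus bacterial or fungal inoculum and sterile water. Incubated 24 h, then checked for turbidity; MIC is the lowest concentration without growth. Chlorothalonil, norfloxacin and fluconazole as standards.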

Assay [7] deals with Pseudomonas aeruginosa. As to the kind of experiment: Antibacterial activity against Pseudomonas aeruginosa ATCC 15442 assessed as growth inhibition at 1000 ug/mL after 24 hrs by disk diffusion assay. Particulars: ATCC 15442, 24 h, read-out: DIZ. The procedure, abridged: as §1
Assay [8] relates to Bacillus cereus. As to the kind of experiment: Antibacterial activity against Bacillus cereus ATCC 14579 assessed as growth inhibition after 24 hrs by liquid dilution method. To be noted: ATCC 14579, 24 h. Summed up:
as §3

The subject of assay [9] is Staphylococcus aureus. The assay can be described thus: Antibacterial activity against Staphylococcus aureus ATCC 6538 assessed as growth inhibition after 24 hrs by liquid dilution method. Particulars: ATCC 6538, 24 h. Summed up: as §3
Assay [10] concerns Staphylococcus aureus. The assay can be described thus: Bactericidal activity against Staphylococcus aureus ATCC 6538 after 18 to 24 hrs. Particulars: read-out: MBC99.9. The procedure, abridged: as §2
Assay [11] concerns Pseudomonas aeruginosa. The assay can be described thus: Antibacterial activity against Pseudomonas aeruginosa ATCC 15442 assessed as growth inhibition after 24 hrs by liquid dilution method. Particulars: ATCC 15442, 24 h. The procedure, abridged:
as §3

Assay [12] relates to Staphylococcus aureus. As to the kind of experiment: Antibacterial activity against Staphylococcus aureus ATCC 6538 assessed as growth inhibition at 1000 ug/mL after 24 hrs by disk diffusion assay. To be noted: ATCC 6538, 24 h, read-out: DIZ. Summed up: as §1
For assay [13], the system named is Escherichia coli. As to the kind of experiment: Antibacterial activity against Escherichia coli ATCC 8099 assessed as growth inhibition after 24 hrs by liquid dilution method. Particulars: ATCC 8099, 24 h. Summed up:
as §3

For the molecule `CN(C)c1ccc(Nc2c(Cl)c(Cl)c(C#N)c(Cl)c2C#N)c2nc[nH]c(=O)c12`, the zone of inhibition at 1000 µg/mL in assay [1] was found to be 15.5 mm; in assay [2] it was 19 mm; in [3], 18 mm; in assay [7], 15 mm; in [12] it was 14.3 mm. The MBC in assay [4] came out at 3.3 µg/mL (≈ 7.61 µM); in [10], 2.6 µg/mL (≈ 6 µM). Further, in assay [5], the MFC was determined as 7.8 µg/mL (≈ 18 µM). Also, the MIC (usually the lowest concentration that inhibits growth of the organism) in assay [6] stood at 0.5 µg/mL (≈ 1.15 µM); in assay [8], 0.8 µg/mL (≈ 1.84 µM); in assay [9], 3.3 µg/mL (≈ 7.61 µM); in [11], 2 µg/mL (≈ 4.61 µM); in [13], 1.3 µg/mL (≈ 3 µM).

`N#Cc1c(Cl)c(Cl)c(Nc2ccc(Nc3ccc(F)cc3)c3c(=O)[nH]cnc23)c(C#N)c1Cl`: the zone of inhibition at 1000 µg/mL was found to be 10.5 mm in [1]; 9 mm in [2]; 18 mm in assay [3]; 11 mm in assay [7]; 11.5 mm in assay [12]. Besides, the MBC in assay [4] and in assay [10] was 6.5 µg/mL (≈ 13 µM) in each case. Moreover, the MFC in [5] came out at 52.1 µg/mL (≈ 104 µM). In addition, the MIC turned out to be 1.7 µg/mL (≈ 3.4 µM) in [6]; 0.7 µg/mL (≈ 1.4 µM) in assay [8]; 0.8 µg/mL (≈ 1.6 µM) in assay [9]; 1.7 µg/mL (≈ 3.4 µM) in [11]; 6.5 µg/mL (≈ 13 µM) in assay [13].

In the case of `N#Cc1c(Cl)c(Cl)c(Nc2ccc(N3CCCCC3)c3c(=O)[nH]cnc23)c(C#N)c1Cl`, the “diameter of the inhibition zone (DIZ)” value in assay [1] was “inactive”. The zone of inhibition at 1000 µg/mL in assay [2] turned out to be 9 mm; in assay [3] it was 15 mm; in assay [7], 8.7 mm; in assay [12], 9.7 mm. Further, the MBC in [4] worked out at 6.5 µg/mL (≈ 13.7 µM); in assay [10], 4.6 µg/mL (≈ 9.71 µM). In addition, the MFC in assay [5] stood at 41.7 µg/mL (≈ 88 µM). In addition, the minimum inhibitory concentration (MIC) came to 2.6 µg/mL (≈ 5.49 µM) in assay [6]; 0.5 µg/mL (≈ 1.06 µM) in [8]; 0.7 µg/mL (≈ 1.48 µM) in assay [9]; 1.3 µg/mL (≈ 2.74 µM) in assay [11]; 1 µg/mL (≈ 2.11 µM) in assay [13].

`N#Cc1c(Cl)c(Cl)c(Cl)c(C#N)c1Cl` [CHLOROTHALONIL]: the zone of inhibition at 1000 µg/mL in assay [1] is 17 mm; in assay [2] it was 18.5 mm; in [3], 15.5 mm; in assay [7], 15.8 mm; in [12], 14 mm. The MBC in [4] stood at 1.7 µg/mL (≈ 6.39 µM); in assay [10], 2 µg/mL (≈ 7.52 µM). Besides, the MFC in [5] worked out at 7.8 µg/mL (≈ 29.3 µM). Moreover, the minimum inhibitory concentration (MIC) in [6] came out at 0.7 µg/mL (≈ 2.63 µM); in assay [8], 0.7 µg/mL (≈ 2.63 µM); in [9], 1.3 µg/mL (≈ 4.89 µM); in assay [11], 1.7 µg/mL (≈ 6.39 µM); in assay [13], 0.5 µg/mL (≈ 1.88 µM).

Turning to `N#Cc1c(Cl)c(Cl)c(Nc2ccc(Nc3cccc(Cl)c3)c3c(=O)[nH]cnc23)c(C#N)c1Cl`, the zone of inhibition at 1000 µg/mL in assay [1] came to 9 mm; in assay [2], 9 mm; in assay [3], 9 mm; in [7] it was 8.7 mm; in [12], 8.5 mm. In addition, the MBC turned out to be 41.7 µg/mL (≈ 80.8 µM) in assay [4] and 31.3 µg/mL (≈ 60.6 µM) in assay [10]. The MFC in assay [5] was 31.3 µg/mL (≈ 60.6 µM). Moreover, the MIC in [6] came out at 1.7 µg/mL (≈ 3.29 µM); in assay [8], 0.5 µg/mL (≈ 0.969 µM); in assay [9] it was 0.7 µg/mL (≈ 1.36 µM); in [11], 20.8 µg/mL (≈ 40.3 µM); in assay [13] it was 7.8 µg/mL (≈ 15.1 µM).

Turning to `Cc1cc(C)cc(Nc2ccc(Nc3c(Cl)c(Cl)c(C#N)c(Cl)c3C#N)c3nc[nH]c(=O)c23)c1`, the zone of inhibition at 1000 µg/mL in assay [1] stood at 7 mm; in [2], 11.5 mm; in assay [3], 10.3 mm; in assay [7], 10 mm; in assay [12], 10 mm. Besides, the MBC in assay [4] and in assay [10] was 31.3 µg/mL (≈ 61.4 µM) in each case. Further, in [5], the MFC is 52.1 µg/mL (≈ 102 µM). The minimal inhibitory concentration (MIC) in assay [6] amounted to 5.2 µg/mL (≈ 10.2 µM); in assay [8], 0.7 µg/mL (≈ 1.37 µM); in assay [9] it was 0.8 µg/mL (≈ 1.57 µM); in [11], 20.8 µg/mL (≈ 40.8 µM); in assay [13], 7.8 µg/mL (≈ 15.3 µM).

As to `OC(Cn1cncn1)(Cn1cncn1)c1ccc(F)cc1F` [FLUCONAZOLE], in assay [5], the MFC amounted to 15.6 µg/mL (≈ 50.9 µM). The MIC in [6] amounted to 2 µg/mL (≈ 6.53 µM).
